Experimental data taken from ChEMBL document CHEMBL5329210, “Novel piperazine-1,2,3-triazole leads for the potential treatment of pancreatic cancer” (RSC Med Chem, 2023).

Legend:
ASPC1 [1] = assay: Inhibition of cell growth of human ASPC1 cells measured after 72 hrs by CCK8 assay; type: functional
Capan-2 [2] = assay: Inhibition of cell growth of human Capan-2 cells measured after 72 hrs by CCK8 assay; type: functional
PANC-1 [3] = assay: Inhibition of cell growth of human PANC-1 cells measured after 72 hrs by CCK8 assay; type: functional
HPAC [4] = assay: Inhibition of cell growth of human HPAC cells measured after 72 hrs by CCK8 assay; type: functional
BXPC-3 [5] = assay: Inhibition of cell growth of human BXPC-3 cells measured after 72 hrs by CCK8 assay; type: functional
Outline: (§1)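 CCK-8 viability in human pancreatic cancer lines. Compounds were added over 100–0.05 μM 24 h after seeding, alongside a 0.5% DMSO vehicle. After 72 h, CCK-8 was incubated for 1 h at 37 °C. A450 minus A650 was expressed as % of vehicle. IC50 was taken from the dose-response curve. Seeding was 3×10^3/well for MiaPaCa2 and 7×10^3/well for BxPC3 and CFPAC-1. n = 3.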

HPAC [6] = assay: Inhibition of cell growth of human HPAC cells at 25 uM measured after 72 hrs by MTT assay relative to control; type: functional
Outline: (§2)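 MTT read-out. Cancer lines were grown in DMEM with 10% FBS, glutamine and antibiotics. MCF10A was grown in DMEM:F12 with 5% horse serum, EGF, hydrocortisone, cholera toxin and insulin. Cells were plated in duplicate at 2500–4000/well, and drug was added 24 h later. After 72 h, absorbance was read at 540 nm. Single-point lines used 25 μM. GI50 is 50% growth inhibition versus untreated control. n = 3.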

ASPC1 [7] = assay: Inhibition of cell growth of human ASPC1 cells measured after 72 hrs by MTT assay; type: functional; outline: as §2
PANC-1 [8] = assay: Inhibition of cell growth of human PANC-1 cells measured after 72 hrs by MTT assay; type: functional; outline: as §2
A2780 [9] = assay: Inhibition of cell growth of human A2780 cells at 25 uM measured after 72 hrs by MTT assay relative to control; type: functional; outline: as §2
BXPC-3 [10] = assay: Inhibition of cell growth of human BXPC-3 cells at 25 uM measured after 72 hrs by MTT assay relative to control; type: functional; outline: as §2
BE(2)-C [11] = assay: Inhibition of cell growth of human BE2C cells measured after 72 hrs by MTT assay; type: functional; outline: as §2
Capan-2 [12] = assay: Inhibition of cell growth of human Capan-2 cells at 25 uM measured after 72 hrs by MTT assay relative to control; type: functional; outline: as §2
MCF7 [13] = assay: Inhibition of cell growth of human MCF7 cells measured after 72 hrs by MTT assay; type: functional; outline: as §2
A2780 [14] = assay: Inhibition of cell growth of human A2780 cells measured after 72 hrs by MTT assay; type: functional; outline: as §2
Capan-2 [15] = assay: Inhibition of cell growth of human Capan-2 cells measured after 72 hrs by MTT assay; type: functional; outline: as §2
MIA PaCa-2 [16] = assay: Inhibition of cell growth of human MIA PaCa-2 cells at 25 uM measured after 72 hrs by MTT assay relative to control; type: functional; outline: as §2
[17] = Inhibition of cell growth of human MCF-10A cells measured after 72 hrs by MTT assay; type: toxicity, cell-based; outline: as §2
PANC-1 [18] = assay: Inhibition of cell growth of human PANC-1 cells at 25 uM measured after 72 hrs by MTT assay relative to control; type: functional; outline: as §2
MCF7 [19] = assay: Inhibition of cell growth of human MCF7 cells at 25 uM measured after 72 hrs by MTT assay relative to control; type: functional; outline: as §2
MIA PaCa-2 [20] = assay: Inhibition of cell growth of human MIA PaCa-2 cells measured after 72 hrs by MTT assay; type: functional; outline: as §2
HT-29 [21] = assay: Inhibition of cell growth of human HT-29 cells measured after 72 hrs by MTT assay; type: functional; outline: as §2
BE(2)-C [22] = assay: Inhibition of cell growth of human BE2C cells at 25 uM measured after 72 hrs by MTT assay relative to control; type: functional; outline: as §2
[23] = Inhibition of cell growth of human MCF-10A cells at 25 uM measured after 72 hrs by MTT assay relative to control; type: toxicity, cell-based; outline: as §2
HT-29 [24] = assay: Inhibition of cell growth of human HT-29 cells at 25 uM measured after 72 hrs by MTT assay relative to control; type: functional; outline: as §2
ASPC1 [25] = assay: Inhibition of cell growth of human ASPC1 cells at 25 uM measured after 72 hrs by MTT assay relative to control; type: functional; outline: as §2
BXPC-3 [26] = assay: Inhibition of cell growth of human BXPC-3 cells measured after 72 hrs by MTT assay; type: functional; outline: as §2
HPAC [27] = assay: Inhibition of cell growth of human HPAC cells measured after 72 hrs by MTT assay; type: functional; outline: as §2
[28] = Inhibition of cell growth of human pancreatic cancer cells measured after 72 hrs by CCK8 assay; type: functional; outline: as §1
U-87 MG = assay: Inhibition of cell growth of human U87 cells measured after 72 hrs by MTT assay; type: functional, U-87MG ATCC; outline: as §2
[29] = Inhibition of cell growth of human SJG2 cells measured after 72 hrs by MTT assay; type: functional; settings: SJ-G2; outline: as §2
BXPC-3 [30] = assay: Inhibition of cell growth of human BXPC-3 cells at 25 uM measured after 72 hrs by CCK8 assay relative to control; type: functional
Outline: (§3)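 Single 25 μM exposure, read by CCK-8, n = 3, relative to control. Seeding was 3×10^3/well for MiaPaCa2, 7×10^3/well for BxPC3 (in RPMI-1640/10% FBS) and 1×10^4/well for HPDE (in KSFM with rEGF/BPE). After 24 h attachment, cells were exposed for 72 h. CCK-8 was then incubated for 1 h, and A450 minus A650 was compared with 0.5% DMSO.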

MIA PaCa-2 [31] = assay: Inhibition of cell growth of human MIA PaCa-2 cells at 25 uM measured after 72 hrs by CCK8 assay relative to control; type: functional; outline: as §3
A-431 = assay: Inhibition of cell growth of human A-431 cells measured after 72 hrs by MTT assay; type: functional; outline: as §2
[32] = Inhibition of cell growth of human HPDE cells at 25 uM measured after 72 hrs by CCK8 assay relative to control; type: toxicity, cell-based; outline: as §3
NCI-H460 = assay: Inhibition of cell growth of human NCI-H460 cells measured after 72 hrs by MTT assay; type: functional; outline: as §2
DU-145 = assay: Inhibition of cell growth of human DU-145 cells measured after 72 hrs by MTT assay; type: functional; outline: as §2

Row | Compound | GI50 (ASPC1 [7]) | GI50 (PANC-1 [8]) | GI50 (BE(2)-C [11]) | GI50 (MCF7 [13]) | GI50 (A2780 [14]) | GI50 (Capan-2 [15]) | GI50 at 72 h [17] | GI50 (MIA PaCa-2 [20]) | GI50 (HT-29 [21]) | GI50 (BXPC-3 [26]) | GI50 (HPAC [27]) | GI50 (U-87 MG) | GI50 [29] | inhibition at 25 µM (BXPC-3 [30]) | inhibition at 25 µM (MIA PaCa-2 [31]) | GI50 (A-431) | inhibition at 72 h, 25 µM [32] | GI50 (NCI-H460) | GI50 (DU-145) | further results
1 | Cc1ccc(-c2cn(CCCN3CCN(S(=O)(=O)c4ccc(C(F)(F)F)cc4)CC3)nn2)cc1 | – | – | – | – | – | – | – | – | – | – | – | – | – | – | – | – | – | – | – | GI50 (ASPC1 [1]): 7.3 µM; GI50 (Capan-2 [2]): 5 µM; GI50 (PANC-1 [3]): 6.1 µM; GI50 (HPAC [4]): 5 µM; GI50 (BXPC-3 [5]): 4 µM
2 | O=S(=O)(c1ccccc1C(F)(F)F)N1CCN(CCCn2cc(-c3ccc(Br)cc3)nn2)CC1 | > 50 µM | > 50 µM | 38 µM | 9.2 µM | 14 µM | 23 µM | 12 µM | > 50 µM | 10 µM | > 50 µM | > 50 µM | – | – | – | – | – | – | – | – | inhibition at 25 µM (HPAC [6]): 42%; inhibition at 25 µM (A2780 [9]): 68%; inhibition at 25 µM (BXPC-3 [10]): < 10%; inhibition at 25 µM (Capan-2 [12]): 65%; inhibition at 25 µM (MIA PaCa-2 [16]): 70%; inhibition at 25 µM (PANC-1 [18]): 53%; inhibition at 25 µM (MCF7 [19]): 87%; inhibition at 25 µM (BE(2)-C [22]): 58%; inhibition at 72 h, 25 µM [23]: 72%; inhibition at 25 µM (HT-29 [24]): 92%; inhibition at 25 µM (ASPC1 [25]): 51%
3 | COc1ccc(-c2cn(CCCN3CCN(S(=O)(=O)c4ccc(C(F)(F)F)cc4)CC3)nn2)cc1 | 14 µM | 5.2 µM | 6.4 µM | 6.1 µM | 6.2 µM | 8.4 µM | 4.9 µM | 7.8 µM | 8.6 µM | 12 µM | 16 µM | – | – | – | – | – | – | – | – | –
4 | CC(C)(C)c1ccc(-c2cn(CCCNCCNS(=O)(=O)c3cc(C(F)(F)F)cc(C(F)(F)F)c3)nn2)cc1 | – | – | – | – | – | – | – | – | – | – | – | – | – | – | – | – | – | – | – | GI50 [28]: 1.1 µM
5 | COc1cccc(-c2cn(CCCN3CCN(S(=O)(=O)c4ccc(Br)cc4)CC3)nn2)c1 | – | – | 20 µM | 14 µM | 20 µM | – | 29 µM | > 50 µM | 18 µM | – | – | > 50 µM | 23 µM | 10.7% | < 10% | 40 µM | 32.6% | 35 µM | 25 µM | –
6 | COc1cccc(-c2cn(CCCN3CCN(S(=O)(=O)c4ccccc4)CC3)nn2)c1 | – | – | > 50 µM | 35 µM | 40 µM | – | > 50 µM | > 50 µM | 28 µM | – | – | > 50 µM | 42 µM | < 10% | < 10% | > 50 µM | 15.8% | > 50 µM | > 50 µM | –
7 | COc1cccc(-c2cn(CCCN3CCN(S(=O)(=O)c4ccc(C(F)(F)F)cc4)CC3)nn2)c1 | – | – | > 50 µM | 28 µM | 21 µM | – | 39 µM | > 50 µM | 23 µM | – | – | > 50 µM | > 50 µM | < 10% | < 10% | > 50 µM | 29% | > 50 µM | > 50 µM | –
8 | COc1cccc(-c2cn(CCCN3CCN(S(=O)(=O)c4ccc(C)cc4)CC3)nn2)c1 | – | – | > 50 µM | 33 µM | 29 µM | – | > 50 µM | > 50 µM | 22 µM | – | – | > 50 µM | > 50 µM | < 10% | < 10% | > 50 µM | 45% | > 50 µM | > 50 µM | –
9 | COc1ccccc1-c1cn(CCCN2CCN(S(=O)(=O)c3ccc(C(F)(F)F)cc3)CC2)nn1 | 0.61 µM | 0.68 µM | 0.59 µM | 0.36 µM | 0.8 µM | 0.56 µM | 1 µM | 0.64 µM | 0.47 µM | 0.48 µM | 0.43 µM | – | – | – | – | – | – | – | – | –
